Results reported in article PMC2910240 (Neuroscience letters, 2010).
Like-named read-outs stand apart in the source and are kept apart here.

What was measured:
[1] = molecular target: human cloned 5-HT7 receptor; conditions: cited from earlier work
human cloned 5-HT1A = conditions: cited from earlier work
h5-HT1B = h5-HT1B (Homo sapiens, UniProt P28222); assay: Competition radioligand binding; conditions: 0.29 nM [3H]GR125743; mean ± S.E.M.
h5-ht5A = h5-ht5A (Homo sapiens, UniProt P47898); assay: Competition radioligand binding; conditions: for Ki: 0.99 nM [3H]LSD, mean ± S.E.M.
5-HT7^+/+ mice = assay: Body temperature regulation in 5-HT7+/+ mice; format: in vivo, mouse
mice = assay: Observation of visible adverse effects in mice; format: in vivo, mouse; conditions: i.p. doses of the body temperature study
h5-HT6 = h5-HT6 (Homo sapiens, UniProt P50406); assay: Competition radioligand binding; conditions: 0.97 nM [3H]LSD; mean ± S.E.M.
h5-HT1A = molecular target: T1, h5-HT1A (Homo sapiens, UniProt P08908); assay: Competition radioligand binding
T1 sequence (P08908 1-422): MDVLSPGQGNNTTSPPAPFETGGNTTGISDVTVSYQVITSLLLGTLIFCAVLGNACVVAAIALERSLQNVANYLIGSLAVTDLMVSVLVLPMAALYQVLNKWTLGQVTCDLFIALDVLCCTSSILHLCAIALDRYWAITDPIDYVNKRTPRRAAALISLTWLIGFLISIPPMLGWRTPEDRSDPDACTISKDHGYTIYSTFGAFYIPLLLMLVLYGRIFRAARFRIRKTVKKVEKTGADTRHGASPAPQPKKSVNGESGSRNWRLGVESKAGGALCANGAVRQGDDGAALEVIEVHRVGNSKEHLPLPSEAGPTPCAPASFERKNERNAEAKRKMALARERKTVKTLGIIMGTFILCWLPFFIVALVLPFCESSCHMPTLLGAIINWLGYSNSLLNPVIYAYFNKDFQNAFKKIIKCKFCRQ

h5-HT1D = h5-HT1D (Homo sapiens, UniProt P28221); assay: Competition radioligand binding; conditions: 1.4 nM [3H]5-CT; mean ± S.E.M.
[2] = molecular target: rat cloned 5-HT7 receptors; conditions: cited from earlier work
r5-HT2C = molecular target: T2, r5-HT2C (Rattus norvegicus, UniProt P08909); assay: Competition radioligand binding; conditions: 0.5 nM [3H]mesulergine; mean ± S.E.M.
T2 sequence (P08909 33-460): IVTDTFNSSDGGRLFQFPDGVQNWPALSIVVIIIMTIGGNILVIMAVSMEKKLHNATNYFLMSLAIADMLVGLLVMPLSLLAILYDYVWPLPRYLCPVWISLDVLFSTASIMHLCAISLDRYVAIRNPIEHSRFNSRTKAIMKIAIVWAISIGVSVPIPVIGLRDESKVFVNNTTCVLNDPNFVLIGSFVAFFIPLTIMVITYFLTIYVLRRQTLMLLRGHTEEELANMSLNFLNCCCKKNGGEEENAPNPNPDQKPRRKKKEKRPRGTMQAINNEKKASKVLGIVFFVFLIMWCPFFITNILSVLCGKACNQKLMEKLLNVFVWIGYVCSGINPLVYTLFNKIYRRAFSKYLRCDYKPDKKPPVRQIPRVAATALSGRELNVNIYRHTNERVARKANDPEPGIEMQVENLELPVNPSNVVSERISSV

5-HT7^−/− mice = assay: Body temperature regulation in 5-HT7-/- mice; format: in vivo, mouse
[3] = Disposition: plasma and brain concentrations in mice; format: in vivo, mouse; conditions: for Plasma concentration: 30 min
In short: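 Male 5-HT7−/− and 5-HT7+/+ sibling mice, 10–12 weeks old, got test compound i.p. (10 or 30 mg·kg−1). It was dissolved in ethanol at 10× and diluted in saline just before injection. At 30 min mice were killed by isoflurane overdose; […] and brain were stored at −80 °C. Parent and metabolite were measured in plasma and water brain homogenate (1 g·10 mL−1) by RP-HPLC-UV at 230 nm with internal standard. LLOQ 50 ng·mL−1 or g−1. Ratios on molar basis; 5 mice/group.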

h5-ht1E = h5-ht1E (Homo sapiens, UniProt P28566); assay: Competition radioligand binding; conditions: for Ki: 3 nM [3H]5-HT
hSERT = hSERT (Homo sapiens, UniProt P31645); assay: Competition radioligand binding; conditions: 0.79 nM [3H]citalopram; mean ± S.E.M.
h5-HT3 = molecular target: T3, h5-HT3 (Homo sapiens, UniProt P46098); assay: Competition radioligand binding; conditions: for Ki: 0.29 nM [3H]LY278584, mean ± S.E.M.
T3 sequence (P46098 24-478): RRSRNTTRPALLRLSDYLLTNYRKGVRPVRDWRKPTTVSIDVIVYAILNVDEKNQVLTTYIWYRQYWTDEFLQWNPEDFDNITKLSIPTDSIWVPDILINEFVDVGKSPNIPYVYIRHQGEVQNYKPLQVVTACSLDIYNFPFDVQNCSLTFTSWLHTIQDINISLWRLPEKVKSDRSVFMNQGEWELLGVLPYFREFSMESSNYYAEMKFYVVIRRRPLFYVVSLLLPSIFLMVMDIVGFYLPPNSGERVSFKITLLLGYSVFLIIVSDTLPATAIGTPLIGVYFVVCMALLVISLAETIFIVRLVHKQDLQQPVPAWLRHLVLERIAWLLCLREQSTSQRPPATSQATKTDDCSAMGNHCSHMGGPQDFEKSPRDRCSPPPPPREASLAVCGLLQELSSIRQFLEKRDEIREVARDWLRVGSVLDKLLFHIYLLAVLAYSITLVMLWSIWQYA

h5-HT2A = h5-HT2A (Homo sapiens, UniProt P28223); format: binding; conditions: 0.5 nM [3H]ketanserin; mean ± S.E.M.
h5-HT2B = h5-HT2B (Homo sapiens, UniProt P41595); assay: Competition radioligand binding; conditions: 1.0 nM [3H]LSD; mean ± S.E.M.
5-HT7 receptor = conditions: cited from earlier work
h5-HT7 = h5-HT7 (Homo sapiens, UniProt P34969); assay: Competition radioligand binding
[4] = cited from earlier work
[5] = 3, 10, and 30 mg/kg i.p., wild-type mice
[6] = 0.5 nM [3H]8-OH-DPAT, mean ± S.E.M.

Chain of h5-ht1E (P28566 whole entry): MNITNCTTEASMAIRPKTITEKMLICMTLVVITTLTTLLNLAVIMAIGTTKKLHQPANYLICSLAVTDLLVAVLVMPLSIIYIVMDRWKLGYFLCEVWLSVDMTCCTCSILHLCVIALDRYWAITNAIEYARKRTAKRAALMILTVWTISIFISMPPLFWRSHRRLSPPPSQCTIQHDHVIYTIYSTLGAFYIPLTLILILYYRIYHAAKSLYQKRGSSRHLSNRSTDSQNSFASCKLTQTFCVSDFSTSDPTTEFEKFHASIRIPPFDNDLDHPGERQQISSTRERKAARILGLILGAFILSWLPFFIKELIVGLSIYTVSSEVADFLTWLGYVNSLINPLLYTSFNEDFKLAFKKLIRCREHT
Chain of h5-ht5A (P47898 whole entry): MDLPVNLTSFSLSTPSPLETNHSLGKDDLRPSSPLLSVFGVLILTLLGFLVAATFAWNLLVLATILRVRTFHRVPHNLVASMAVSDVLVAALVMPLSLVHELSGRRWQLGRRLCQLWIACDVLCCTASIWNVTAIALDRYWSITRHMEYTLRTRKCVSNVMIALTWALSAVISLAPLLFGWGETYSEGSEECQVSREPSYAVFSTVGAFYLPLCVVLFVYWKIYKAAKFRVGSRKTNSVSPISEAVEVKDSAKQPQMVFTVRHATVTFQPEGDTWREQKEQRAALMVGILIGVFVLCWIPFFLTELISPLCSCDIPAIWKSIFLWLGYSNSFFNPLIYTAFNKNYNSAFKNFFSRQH
Chain of h5-HT7 (P34969 whole entry): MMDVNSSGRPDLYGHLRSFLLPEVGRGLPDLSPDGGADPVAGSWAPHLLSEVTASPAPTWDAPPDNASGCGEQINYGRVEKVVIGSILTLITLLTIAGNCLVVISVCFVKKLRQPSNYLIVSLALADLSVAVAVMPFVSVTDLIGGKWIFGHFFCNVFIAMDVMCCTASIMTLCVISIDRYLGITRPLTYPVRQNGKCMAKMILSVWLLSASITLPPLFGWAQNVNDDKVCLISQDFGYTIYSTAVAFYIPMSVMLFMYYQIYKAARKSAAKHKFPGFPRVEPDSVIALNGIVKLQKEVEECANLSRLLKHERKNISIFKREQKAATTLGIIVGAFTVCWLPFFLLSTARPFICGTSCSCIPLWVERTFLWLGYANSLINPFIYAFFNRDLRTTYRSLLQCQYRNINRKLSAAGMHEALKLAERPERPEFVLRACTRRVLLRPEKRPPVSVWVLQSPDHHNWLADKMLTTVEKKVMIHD
Chain of h5-HT2A (P28223 whole entry): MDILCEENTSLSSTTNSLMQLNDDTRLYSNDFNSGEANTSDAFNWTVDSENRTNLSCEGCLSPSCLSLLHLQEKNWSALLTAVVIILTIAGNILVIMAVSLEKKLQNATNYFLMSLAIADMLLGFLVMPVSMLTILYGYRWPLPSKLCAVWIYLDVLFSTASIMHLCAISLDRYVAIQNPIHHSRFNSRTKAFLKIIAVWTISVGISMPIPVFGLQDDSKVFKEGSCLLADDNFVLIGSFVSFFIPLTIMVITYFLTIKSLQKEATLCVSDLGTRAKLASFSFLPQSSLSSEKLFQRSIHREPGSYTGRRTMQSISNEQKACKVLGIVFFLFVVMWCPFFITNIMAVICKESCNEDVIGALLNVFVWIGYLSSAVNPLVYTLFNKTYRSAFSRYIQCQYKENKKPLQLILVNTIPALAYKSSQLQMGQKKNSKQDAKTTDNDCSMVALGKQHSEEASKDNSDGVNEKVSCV
Chain of h5-HT6 (P50406 whole entry): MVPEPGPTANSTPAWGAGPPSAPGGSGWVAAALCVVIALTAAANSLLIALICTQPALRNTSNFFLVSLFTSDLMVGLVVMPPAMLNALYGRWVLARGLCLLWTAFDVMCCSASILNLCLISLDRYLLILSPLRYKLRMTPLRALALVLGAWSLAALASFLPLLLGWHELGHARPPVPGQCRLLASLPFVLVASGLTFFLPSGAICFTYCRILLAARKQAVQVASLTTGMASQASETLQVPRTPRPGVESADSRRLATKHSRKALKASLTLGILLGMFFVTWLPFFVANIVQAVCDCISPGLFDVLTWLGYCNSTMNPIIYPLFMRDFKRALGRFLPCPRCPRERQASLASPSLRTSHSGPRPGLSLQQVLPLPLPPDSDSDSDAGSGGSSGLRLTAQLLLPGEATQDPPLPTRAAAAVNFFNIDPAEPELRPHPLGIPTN
Chain of h5-HT1B (P28222 whole entry): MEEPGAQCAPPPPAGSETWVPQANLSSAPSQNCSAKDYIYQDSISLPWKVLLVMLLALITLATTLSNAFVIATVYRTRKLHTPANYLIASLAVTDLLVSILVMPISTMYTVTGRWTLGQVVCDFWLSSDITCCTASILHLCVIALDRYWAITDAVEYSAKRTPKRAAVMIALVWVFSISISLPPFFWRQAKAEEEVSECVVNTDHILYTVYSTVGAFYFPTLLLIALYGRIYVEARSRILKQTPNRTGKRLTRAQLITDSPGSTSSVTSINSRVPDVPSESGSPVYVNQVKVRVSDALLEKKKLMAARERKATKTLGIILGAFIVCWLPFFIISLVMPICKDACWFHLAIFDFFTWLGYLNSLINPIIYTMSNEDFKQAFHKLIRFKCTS
Chain of h5-HT1D (P28221 whole entry): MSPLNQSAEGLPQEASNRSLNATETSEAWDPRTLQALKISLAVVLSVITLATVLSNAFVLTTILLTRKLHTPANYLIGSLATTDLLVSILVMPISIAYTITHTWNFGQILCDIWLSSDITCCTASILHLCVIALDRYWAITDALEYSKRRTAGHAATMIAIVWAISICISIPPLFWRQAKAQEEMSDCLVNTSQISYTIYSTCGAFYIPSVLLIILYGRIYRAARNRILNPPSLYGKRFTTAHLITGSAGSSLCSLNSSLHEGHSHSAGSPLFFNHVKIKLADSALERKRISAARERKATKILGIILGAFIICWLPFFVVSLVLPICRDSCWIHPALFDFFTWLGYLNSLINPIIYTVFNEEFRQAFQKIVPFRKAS
Chain of hSERT (P31645 whole entry): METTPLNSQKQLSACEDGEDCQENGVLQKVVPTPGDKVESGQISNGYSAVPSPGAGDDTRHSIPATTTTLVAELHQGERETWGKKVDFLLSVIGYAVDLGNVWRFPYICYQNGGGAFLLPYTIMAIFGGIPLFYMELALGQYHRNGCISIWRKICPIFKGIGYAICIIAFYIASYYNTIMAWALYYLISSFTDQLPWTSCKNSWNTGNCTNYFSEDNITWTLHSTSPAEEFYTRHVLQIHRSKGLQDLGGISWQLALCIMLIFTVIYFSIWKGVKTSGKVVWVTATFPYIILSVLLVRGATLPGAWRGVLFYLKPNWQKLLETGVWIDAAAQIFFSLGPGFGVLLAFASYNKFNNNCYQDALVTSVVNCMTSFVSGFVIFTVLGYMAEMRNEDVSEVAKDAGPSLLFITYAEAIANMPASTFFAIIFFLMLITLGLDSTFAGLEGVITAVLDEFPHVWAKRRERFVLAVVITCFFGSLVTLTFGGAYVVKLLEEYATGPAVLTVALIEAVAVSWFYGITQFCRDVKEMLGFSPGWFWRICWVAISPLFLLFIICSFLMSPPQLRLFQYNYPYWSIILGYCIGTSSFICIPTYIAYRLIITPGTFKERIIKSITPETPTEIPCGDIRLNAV
Chain of h5-HT2B (P41595 whole entry): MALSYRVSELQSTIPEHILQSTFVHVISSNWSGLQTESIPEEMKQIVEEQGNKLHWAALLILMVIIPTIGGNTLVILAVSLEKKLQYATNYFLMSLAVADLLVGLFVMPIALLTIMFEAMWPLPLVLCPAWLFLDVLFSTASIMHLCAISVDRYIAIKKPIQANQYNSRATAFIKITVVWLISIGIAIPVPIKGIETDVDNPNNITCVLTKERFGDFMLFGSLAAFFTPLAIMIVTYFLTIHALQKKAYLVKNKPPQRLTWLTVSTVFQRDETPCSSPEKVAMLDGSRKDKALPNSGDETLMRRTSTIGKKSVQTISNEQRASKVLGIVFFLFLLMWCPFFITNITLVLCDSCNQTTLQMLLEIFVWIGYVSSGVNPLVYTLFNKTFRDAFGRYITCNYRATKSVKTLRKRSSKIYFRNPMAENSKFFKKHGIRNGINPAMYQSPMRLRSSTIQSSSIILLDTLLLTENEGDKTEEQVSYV

In the case of `CCCN(CCC)C1CCc2cccc(O)c2C1` (centres unmarked) [8-OH-DPAT, 8-hydroxy-N,N-dipropylaminotetraline], the Ki [1] is listed as 467 nM and the Ki (human cloned 5-HT1A) is listed as 3.8 nM.

For `N#Cc1ccc(CNC(=O)CCCCCN2CCN(c3ccccc3-c3ccccc3)CC2)cc1` [LP-211, N-(4-cyanophenylmethyl)-4-(2-diphenyl)-1-piperazinehexanamide], the Ki (h5-HT1B) was 215 ± 10 nM, the Ki (h5-ht5A) was 178 ± 26 nM and the “effect on body temperature” value (5-HT7^+/+ mice; 3 mg/kg i.p., 5-HT7+/+ mice) was “did not alter body temperature”. The “effect on body temperature” value (5-HT7^+/+ mice; 10 mg/kg i.p., 5-HT7+/+ mice) was “had a peak effect”, the “effect on body temperature” value (5-HT7^+/+ mice; 30 mg/kg i.p., 5-HT7+/+ mice, peak change and overall change) was “significant effect” and the “effect on body temperature” value (5-HT7^+/+ mice; [5]) was “dose-dependently reduced body temperature”. For the same compound, the “time of peak effect on body temperature after the injection” value (5-HT7^+/+ mice; [5]) was 15 to 30 min, the “visible adverse effects apart from the hypothermia” value (mice) was “did not induce any visible adverse effects” and the Ki (h5-HT6) was 1570 ± 193 nM. For the same compound, the Ki (h5-HT1A; [6]) was 379 ± 118 nM, the Ki (h5-HT1D) was 394 ± 74 nM and the Ki [2] was 0.58 nM. For the same compound, the Ki (r5-HT2C) was 91 ± 9 nM, the “effect on body temperature” value (5-HT7^−/− mice; 3 mg/kg i.p.) was “did not alter body temperature” and the “effect on body temperature” value (5-HT7^−/− mice; 10 mg/kg i.p.) was “but not in 5-HT7^−/− mice”. For the same compound, the “effect on body temperature” value (5-HT7^−/− mice; 30 mg/kg i.p.) was “significant, but less pronounced, effect on peak change”, the Plasma concentration ([3]; LP-211 10 mg/kg i.p., 5-HT7+/+ mice) was […] and the Plasma concentration ([3]; LP-211 10 mg/kg i.p., 5-HT7-/- mice) was […]. The Plasma concentration ([3]; LP-211 30 mg/kg i.p., 5-HT7+/+ mice) was […], the Plasma concentration ([3]; LP-211 30 mg/kg i.p., 5-HT7-/- mice) was […] and the “binding at 5-HT1E receptors” value (h5-ht1E) was “did not significantly bind”. The Ki (h5-ht1E) was greater than 10000 nM, the Ki (hSERT) was 812 ± 156 nM and the “binding at 5-HT3 receptors” value (h5-HT3) was “did not significantly bind”. For the same compound, the Ki (h5-HT3) was greater than 10000 nM, the Ki (h5-HT2A) was 626 ± 141 nM and the Ki (h5-HT2B) was 67 ± 10 nM. The EC50 (5-HT7 receptor; isolated guinea pig ileum) was […] and the “maximal activity compared to 5-CT” value (5-HT7 receptor; isolated guinea pig ileum) was […].

Work on `CC[C@@H](CO)NC(=O)[C@@H]1C=C2c3cccc4c3c(cn4C)C[C@H]2N(C)C1` [Methysergide, reference compound] yielded a Ki (h5-HT1A) of 38 nM.

With `c1ccc(-c2ccccc2N2CCNCC2)cc1` [RA-7, 1-(2-diphenyl)piperazine] the Ki (h5-HT1B) was 1020 ± 121 nM, the Ki (h5-ht5A) was 76 ± 14 nM and the “selectivity for 5-HT7 over 5-HT5A” value (h5-ht5A; from Ki values) was 54 fold. For the same compound, the “effect on body temperature” value (5-HT7^+/+ mice; 3 mg/kg i.p., genotype not given) was “slight but significant hyperthermic effect”, the “effect on body temperature” value (5-HT7^+/+ mice; 10 mg/kg i.p., 5-HT7+/+ mice) was “induced hypothermia to small degree that reached significance for overall change” and the “visible adverse effects apart from the hypothermia” value (mice) was “did not induce any visible adverse effects”. For the same compound, the Ki (h5-HT6) was 596 ± 70 nM, the Ki (h5-HT1A; [6]) was 99 ± 22 nM and the “selectivity for 5-HT7 over 5-HT1A” value (h5-HT1A; from Ki values) was 71 fold. For the same compound, the Ki (h5-HT1D) was 302 ± 39 nM, the Ki (r5-HT2C) was 171 ± 14 nM and the “metabolite in plasma and brain” value ([3]; 30 min after the lowest dose of LP-211, 5-HT7-/- and 5-HT7+/+ mice) was “undetectable”. The Ki (h5-ht1E) was greater than 10000 nM, the Ki (hSERT) was 439 ± 41 nM and the Ki (h5-HT7; 1.1 nM [3H]LSD, mean ± S.E.M.) was 1.4 ± 0.2 nM. The “Ki at human 5-HT7 lower than the corresponding value for the parent compound” value (h5-HT7; RA-7 vs LP-211) was “approximately 10 fold”, the “selectivity for 5-HT7 over a range of 5-HT receptor subtypes and SERT” value (h5-HT7; from Ki values) was greater than 54 fold and the “mean metabolite-to-parent compound ratio in mouse brain, molar basis” value [4] was “about 2”. For the same compound, the Ki (h5-HT3) was 228 ± 34 nM, the Ki (h5-HT2A) was 1190 ± 288 nM and the Ki (h5-HT2B) was 178 ± 19 nM.

In the case of `CC1CCN(CC[C@H]2CCCN2S(=O)(=O)c2cccc(O)c2)CC1` [SB-269970, (2R)-1-[(3-hydroxyphenyl)sulfonyl]-2-[2-(4-methyl-1-piperidinyl)ethyl]pyrrolidine, reference compound], the “effect of the antagonist itself on body temperature” value (5-HT7^+/+ mice; 10 mg/kg i.p., genotype not given) is given as “no effect on body temperature”, the “antagonism of the effect of LP-211 (30 mg/kg) on body temperature” value (5-HT7^+/+ mice; antagonist 10 mg/kg i.p., 30 min prior to LP-211) is given as “blocked the effect of LP-211” and the “reversal of the LP-211 effect in guinea pig ileum” value (5-HT7 receptor) is given as “reversed”.
